Data published in ChEMBL document CHEMBL1137306, “Evaluation of 3-carboxy-4(1H)-quinolones as inhibitors of human protein kinase CK2” (J Med Chem, 2006).

Columns and labels:
[1] = molecular target: T1, Casein kinase II (Homo sapiens) (UniProt P67870+P68400+P19784); assay: Residual activity of human CK2 at 30 uM; type: protein-complex assay
[2] = molecular target: T2, Casein kinase II (Homo sapiens, UniProt P19784+P67870+P68400); assay: Inhibition of human CK2; type: protein-complex assay
[3] = molecular target: Mitogen-activated protein kinase 10 (Homo sapiens) (UniProt P53779); assay: Residual activity of JNK3 at 10 uM in presence of 100 uM ATP relative to control
[4] = molecular target: T2, Casein kinase II; assay: Binding affinity to human CK2 in presence of ATP; type: protein-complex assay
How it was run: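 Ki obtained from Lineweaver-Burk plots of CK2 activity measured at varied ATP and inhibitor concentrations (inhibitor 0 to 0.5 µM). Activity was read by the radiometric phosphocellulose peptide assay.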

[5] = molecular target: Dual specificity tyrosine-phosphorylation-regulated kinase 1A (Homo sapiens) (UniProt Q13627); assay: Residual activity of DYRK1a at 10 uM in presence of 100 uM ATP relative to control
[6] = molecular target: Rho-associated protein kinase 1 (Homo sapiens) (UniProt Q13464); assay: Residual activity of ROCK1 at 10 uM in presence of 100 uM ATP relative to control
[7] = molecular target: Ribosomal protein S6 kinase alpha-5 (Homo sapiens) (UniProt O75582); assay: Residual activity of MSK1 at 10 uM in presence of 100 uM ATP relative to control
[8] = molecular target: Cyclin-dependent kinase 5 (Homo sapiens) (UniProt Q00535); assay: Residual activity of CDK5 at 10 uM in presence of 100 uM ATP relative to control
[9] = molecular target: Tyrosine-protein kinase Lck (Homo sapiens) (UniProt P06239); assay: Residual activity of p56LCK at 10 uM in presence of 100 uM ATP relative to control
[10] = molecular target: Glycogen synthase kinase-3 (Homo sapiens) (UniProt P49840+P49841); assay: Residual activity of GSK3 at 10 uM in presence of 100 uM ATP relative to control; type: protein assay
[11] = molecular target: T1, Casein kinase II (Homo sapiens); assay: Residual activity of CK2 at 10 uM in presence of 100 uM ATP relative to control; type: protein-complex assay

T2 sequence (P67870 whole entry): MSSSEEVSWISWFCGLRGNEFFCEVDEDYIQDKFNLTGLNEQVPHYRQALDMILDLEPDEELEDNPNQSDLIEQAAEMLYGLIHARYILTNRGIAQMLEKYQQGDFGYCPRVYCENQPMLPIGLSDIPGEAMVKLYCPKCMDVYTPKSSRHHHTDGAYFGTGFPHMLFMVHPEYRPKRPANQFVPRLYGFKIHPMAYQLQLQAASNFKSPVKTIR
T2 sequence (P68400 whole entry): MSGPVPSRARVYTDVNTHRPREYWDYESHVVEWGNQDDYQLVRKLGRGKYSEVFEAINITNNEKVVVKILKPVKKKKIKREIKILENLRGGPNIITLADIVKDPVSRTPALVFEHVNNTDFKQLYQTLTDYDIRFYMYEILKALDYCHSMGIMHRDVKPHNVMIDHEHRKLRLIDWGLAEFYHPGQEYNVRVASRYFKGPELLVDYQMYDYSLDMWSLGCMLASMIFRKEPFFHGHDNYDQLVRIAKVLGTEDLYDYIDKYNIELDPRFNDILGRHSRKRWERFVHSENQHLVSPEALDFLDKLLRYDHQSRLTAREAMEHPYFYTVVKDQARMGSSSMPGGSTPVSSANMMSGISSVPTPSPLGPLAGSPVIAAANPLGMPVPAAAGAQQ
T2 sequence (P19784 whole entry): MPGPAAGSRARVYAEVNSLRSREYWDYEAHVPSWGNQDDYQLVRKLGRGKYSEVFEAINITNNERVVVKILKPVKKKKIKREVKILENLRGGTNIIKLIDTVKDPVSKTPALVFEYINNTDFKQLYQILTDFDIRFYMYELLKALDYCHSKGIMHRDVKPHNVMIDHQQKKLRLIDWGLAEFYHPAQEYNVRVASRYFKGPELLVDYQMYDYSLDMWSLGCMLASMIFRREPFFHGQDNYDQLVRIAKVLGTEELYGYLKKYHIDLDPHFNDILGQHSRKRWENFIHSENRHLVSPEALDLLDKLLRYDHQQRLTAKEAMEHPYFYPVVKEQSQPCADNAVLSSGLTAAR
Chain of Tyrosine-protein kinase Lck (Homo sapiens) (P06239 2-509 limits assumed): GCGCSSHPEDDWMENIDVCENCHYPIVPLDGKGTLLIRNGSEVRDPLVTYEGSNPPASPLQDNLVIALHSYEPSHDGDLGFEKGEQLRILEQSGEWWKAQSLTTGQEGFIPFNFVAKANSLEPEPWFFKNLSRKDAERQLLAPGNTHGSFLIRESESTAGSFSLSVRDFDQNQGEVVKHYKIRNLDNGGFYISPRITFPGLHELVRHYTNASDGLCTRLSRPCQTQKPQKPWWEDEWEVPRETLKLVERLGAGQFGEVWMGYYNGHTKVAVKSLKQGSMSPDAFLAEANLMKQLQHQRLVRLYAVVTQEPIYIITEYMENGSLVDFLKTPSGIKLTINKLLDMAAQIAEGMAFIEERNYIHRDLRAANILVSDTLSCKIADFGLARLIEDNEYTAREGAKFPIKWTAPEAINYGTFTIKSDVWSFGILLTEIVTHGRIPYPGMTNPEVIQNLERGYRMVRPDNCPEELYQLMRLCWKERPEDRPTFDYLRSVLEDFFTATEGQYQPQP
Chain of Mitogen-activated protein kinase 10 (Homo sapiens) (P53779 whole entry): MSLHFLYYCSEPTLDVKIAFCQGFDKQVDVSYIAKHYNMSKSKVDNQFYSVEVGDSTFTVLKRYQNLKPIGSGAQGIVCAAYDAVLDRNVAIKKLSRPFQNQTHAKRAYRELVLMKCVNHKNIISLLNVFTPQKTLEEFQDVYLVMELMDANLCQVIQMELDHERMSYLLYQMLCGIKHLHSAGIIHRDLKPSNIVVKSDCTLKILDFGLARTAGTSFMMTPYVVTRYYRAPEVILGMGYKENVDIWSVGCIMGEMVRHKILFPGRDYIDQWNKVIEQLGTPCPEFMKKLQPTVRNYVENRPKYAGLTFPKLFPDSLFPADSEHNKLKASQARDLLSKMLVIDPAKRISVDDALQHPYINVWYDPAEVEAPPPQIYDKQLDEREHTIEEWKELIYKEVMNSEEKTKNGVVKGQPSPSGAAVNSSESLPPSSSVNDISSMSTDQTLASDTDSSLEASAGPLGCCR
Chain of Ribosomal protein S6 kinase alpha-5 (Homo sapiens) (O75582 whole entry, looked up): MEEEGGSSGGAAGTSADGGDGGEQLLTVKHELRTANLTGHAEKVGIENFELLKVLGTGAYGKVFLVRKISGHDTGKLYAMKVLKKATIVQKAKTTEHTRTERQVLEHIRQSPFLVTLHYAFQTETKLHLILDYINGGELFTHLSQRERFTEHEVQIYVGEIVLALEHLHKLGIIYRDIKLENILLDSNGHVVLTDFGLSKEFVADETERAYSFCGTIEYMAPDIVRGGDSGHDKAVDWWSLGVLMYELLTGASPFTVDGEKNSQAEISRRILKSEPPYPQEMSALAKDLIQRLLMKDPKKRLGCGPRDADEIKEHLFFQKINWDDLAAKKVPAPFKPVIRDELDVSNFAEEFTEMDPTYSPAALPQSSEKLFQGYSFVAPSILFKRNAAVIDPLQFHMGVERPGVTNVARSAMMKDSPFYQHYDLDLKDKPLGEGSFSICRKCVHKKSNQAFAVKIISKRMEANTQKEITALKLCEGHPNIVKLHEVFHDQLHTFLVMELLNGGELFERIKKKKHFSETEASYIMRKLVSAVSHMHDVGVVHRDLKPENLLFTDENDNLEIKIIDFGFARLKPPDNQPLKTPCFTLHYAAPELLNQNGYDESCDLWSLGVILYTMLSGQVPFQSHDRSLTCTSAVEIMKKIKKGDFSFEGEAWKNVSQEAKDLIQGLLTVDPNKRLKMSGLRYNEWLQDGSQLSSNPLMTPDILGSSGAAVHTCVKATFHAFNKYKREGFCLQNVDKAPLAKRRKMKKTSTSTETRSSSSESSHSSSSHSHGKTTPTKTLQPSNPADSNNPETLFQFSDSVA
Chain of Rho-associated protein kinase 1 (Homo sapiens) (Q13464 2-1354 limits assumed): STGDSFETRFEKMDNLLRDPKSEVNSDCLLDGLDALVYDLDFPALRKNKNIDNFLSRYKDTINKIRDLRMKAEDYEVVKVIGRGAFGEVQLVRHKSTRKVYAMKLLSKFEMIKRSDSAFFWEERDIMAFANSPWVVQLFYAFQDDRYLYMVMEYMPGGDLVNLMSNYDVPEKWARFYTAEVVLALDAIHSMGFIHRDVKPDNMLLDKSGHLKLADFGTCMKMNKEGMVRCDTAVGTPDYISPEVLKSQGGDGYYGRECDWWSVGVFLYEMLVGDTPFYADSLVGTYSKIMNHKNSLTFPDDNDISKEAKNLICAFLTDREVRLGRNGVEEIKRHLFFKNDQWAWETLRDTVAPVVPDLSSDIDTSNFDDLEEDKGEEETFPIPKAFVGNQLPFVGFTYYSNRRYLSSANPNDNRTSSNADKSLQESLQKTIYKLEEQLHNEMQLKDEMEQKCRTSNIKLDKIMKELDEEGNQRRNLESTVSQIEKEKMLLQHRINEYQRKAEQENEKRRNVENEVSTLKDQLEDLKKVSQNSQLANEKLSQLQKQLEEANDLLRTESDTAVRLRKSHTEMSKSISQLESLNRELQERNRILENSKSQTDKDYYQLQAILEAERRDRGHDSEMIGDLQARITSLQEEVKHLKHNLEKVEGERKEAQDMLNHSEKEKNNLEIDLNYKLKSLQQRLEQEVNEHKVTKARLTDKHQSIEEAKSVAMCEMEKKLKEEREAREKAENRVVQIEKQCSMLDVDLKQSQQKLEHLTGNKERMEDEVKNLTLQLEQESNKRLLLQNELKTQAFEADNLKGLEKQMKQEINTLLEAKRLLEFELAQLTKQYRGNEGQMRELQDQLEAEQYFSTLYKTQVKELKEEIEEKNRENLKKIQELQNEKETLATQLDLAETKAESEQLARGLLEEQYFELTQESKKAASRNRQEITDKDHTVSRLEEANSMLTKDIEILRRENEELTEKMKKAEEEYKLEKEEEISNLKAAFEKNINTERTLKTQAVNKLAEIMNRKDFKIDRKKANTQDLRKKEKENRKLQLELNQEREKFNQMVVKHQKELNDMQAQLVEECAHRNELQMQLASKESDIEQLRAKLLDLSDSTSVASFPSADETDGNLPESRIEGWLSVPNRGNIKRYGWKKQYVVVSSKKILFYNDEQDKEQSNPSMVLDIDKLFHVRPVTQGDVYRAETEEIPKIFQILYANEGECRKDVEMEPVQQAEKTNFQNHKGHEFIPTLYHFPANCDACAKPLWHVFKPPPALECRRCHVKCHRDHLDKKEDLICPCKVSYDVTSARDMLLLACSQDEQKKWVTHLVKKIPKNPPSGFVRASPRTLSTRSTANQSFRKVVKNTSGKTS
Chain of Glycogen synthase kinase-3 (Homo sapiens) (P49840 whole entry, looked up): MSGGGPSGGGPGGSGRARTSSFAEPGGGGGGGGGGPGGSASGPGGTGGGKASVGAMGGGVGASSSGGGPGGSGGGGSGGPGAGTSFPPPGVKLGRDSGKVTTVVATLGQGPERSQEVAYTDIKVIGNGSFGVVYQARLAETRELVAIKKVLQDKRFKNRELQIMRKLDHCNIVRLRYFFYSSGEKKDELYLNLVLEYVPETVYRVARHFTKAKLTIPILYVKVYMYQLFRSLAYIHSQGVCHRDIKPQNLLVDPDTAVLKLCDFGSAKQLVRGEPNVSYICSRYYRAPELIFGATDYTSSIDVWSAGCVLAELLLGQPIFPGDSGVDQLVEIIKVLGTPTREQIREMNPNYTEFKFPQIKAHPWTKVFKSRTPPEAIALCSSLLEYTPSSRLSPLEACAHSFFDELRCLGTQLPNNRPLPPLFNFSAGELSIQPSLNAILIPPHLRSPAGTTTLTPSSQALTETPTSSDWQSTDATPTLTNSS
Chain of Glycogen synthase kinase-3 (Homo sapiens) (P49841 whole entry, looked up): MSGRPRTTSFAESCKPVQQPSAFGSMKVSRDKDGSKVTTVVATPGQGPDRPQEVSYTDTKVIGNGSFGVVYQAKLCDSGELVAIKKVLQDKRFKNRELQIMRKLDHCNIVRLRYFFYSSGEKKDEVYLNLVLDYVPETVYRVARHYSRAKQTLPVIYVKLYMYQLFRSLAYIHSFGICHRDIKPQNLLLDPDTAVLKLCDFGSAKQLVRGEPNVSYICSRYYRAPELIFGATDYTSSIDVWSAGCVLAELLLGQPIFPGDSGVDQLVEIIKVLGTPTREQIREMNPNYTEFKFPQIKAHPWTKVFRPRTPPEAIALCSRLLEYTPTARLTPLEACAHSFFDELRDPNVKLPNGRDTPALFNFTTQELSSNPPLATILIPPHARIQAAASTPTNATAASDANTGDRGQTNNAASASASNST

Structure (SMILES) | Activity [1] [%] | other results
CC1COc2c(F)c(F)cc3c(=O)c(C(=O)O)cn1c23 (stereo not given) | 88 | –
O=C(O)c1cnc2ccccc2c1O | 103 | –
CCOc1ccc2ncc(C(=O)O)c(O)c2c1 | 107 | –
CC(C)Oc1cccc2c(O)c(C(=O)O)cnc12 | 93 | –
CCCCc1ccc2ncc(C(=O)O)c(O)c2c1 | 87 | –
O=C(O)c1c[nH]c2c(Cl)c(Cl)ccc2c1=O | – | IC50 [2]: 800 nM
O=C(O)c1cnc2c(Cl)cc(Cl)cc2c1O | 64 | –
Cc1cccc2c(O)c(C(=O)O)cnc12 | 74 | –
O=C(O)c1cnc2cc(C(F)(F)F)ccc2c1O | 78 | –
O=C(O)c1cnc2c(C(=O)O)cccc2c1O | 73 | –
Cc1ccc2c(c1)c(=O)c(C(=O)O)cn2C | 100 | –
COc1cccc2c(O)c(C(=O)O)cnc12 | 92 | –
O=C(O)c1cnc2ccc(Cl)cc2c1O | 75 | –
COc1ccc2ncc(C(=O)O)c(O)c2c1 | 101 | –
O=C(O)c1cnc2cc(Cl)cc(Cl)c2c1O | 70 | –
O=C(O)c1ccc2c(O)c(C(=O)O)cnc2c1 | 74 | –
CC(=O)c1ccc2ncc(C(=O)O)c(O)c2c1 | 100 | –
Cn1cc(C(=O)O)c(=O)c2ccccc21 | 106 | –
CC(C)c1cccc2c(O)c(C(=O)O)cnc12 | 95 | –
Cc1ccc2ncc(C(=O)O)c(O)c2c1 | 100 | –
CN(C)c1ccc2ncc(C(=O)O)c(O)c2c1 | 75 | –
COc1cc(OC)c2ncc(C(=O)O)c(O)c2c1 | 99 | –

Structure (SMILES) | Activity [1] [%] | other results
O=C(O)c1cnc2c(Br)cccc2c1O | 42 | –
O=C(O)c1cnc2ccc(Oc3ccccc3)cc2c1O | 89 | –
O=C(O)c1cnc2c(Cl)c(Cl)ccc2c1O | 12.5 | –
Cc1c(Cl)ccc2c(O)c(C(=O)O)cnc12 | 15 | IC50 [2]: 2000 nM
O=C(O)c1ccc2ncc(C(=O)O)c(O)c2c1 | 91 | –
O=C(O)c1cnc2ccc(Br)cc2c1O | 76 | –
O=C(O)c1cnc2cc3c(cc2c1O)OCCO3 | 81 | –
Cc1ccc2c(O)c(C(=O)O)cnc2c1C | 56 | IC50 [2]: ≥ 33000 nM
CCOc1cccc2c(O)c(C(=O)O)cnc12 | 103 | –
Cc1ccc(C)c2c(O)c(C(=O)O)cnc12 | 32 | –
O=C(O)c1cnc2c(ccc3ccccc32)c1O | 4.5 | Activity [3]: 81%; Ki [4]: 280 nM; Activity [5]: 85%; Activity [6]: 78%; Activity [7]: 89%; IC50 [2]: 1000 nM; Activity [8]: > 50%; Activity [9]: 80%; Activity [10]: > 50%; Activity [11]: 25%
Cc1cc(C)c2c(c1)c(=O)c(C(=O)O)cn2C | 102 | –
O=C(O)c1cnc2c(Cl)cc(Cl)c(Cl)c2c1O | 2.6 | Activity [3]: 74%; Ki [4]: 60 nM; Activity [5]: 35%; Activity [6]: 85%; Activity [7]: 71%; IC50 [2]: 300 nM; Activity [8]: > 50%; Activity [9]: 87%; Activity [10]: > 50%; Activity [11]: 11%
O=C(O)c1cnc2ccc(F)cc2c1O | 72 | –
O=C(O)c1cnc2c(Cl)cccc2c1O | 37 | –
CCc1cccc2c(O)c(C(=O)O)cnc12 | 86 | –
O=C(O)c1cnc2ccc(I)cc2c1O | 85 | –
O=C(O)c1cnc2c(F)cccc2c1O | 70 | –
CCCOc1ccc2ncc(C(=O)O)c(O)c2c1 | 80 | –
CC1COc2c(N3CCN(C)CC3)c(F)cc3c(=O)c(C(=O)O)cn1c23 (stereo not given) | 100 | –
Cc1cc(C)c2ncc(C(=O)O)c(O)c2c1 | 63 | –
